Reference: ChEMBL document CHEMBL1142436, “Design and synthesis of 4-substituted indolo[3,2-e][1,2,3]triazolo[1,5-a]pyrimidine derivatives with antitumor activity” (2008)

Experiments:
Assay type in all cases: functional
[1] = tested on: NCI-H460; experiment: Growth inhibition of human NCI-H460 cells after 48 hrs; conditions: NCI-H460, 48 h; for TGI: read-out: pTGI (converted)
How it was run: (§1)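 NCI ~60-line screen. Cells were grown in RPMI 1640 with 5% FBS and 2 mM L-glutamine and plated at 5000–40000 cells/well. After a 24 h preincubation, five drug concentrations from DMSO stocks were added for 48 h at 37 °C. Cells were TCA-fixed, stained with SRB and read at 515 nm. GI50 was taken from time-zero and control absorbances and reported as pGI50.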

[2] = tested on: EKVX; experiment: Growth inhibition of human EKVX cells after 48 hrs; conditions: for TGI: read-out: pTGI (converted); how it was run: as §1
[3] = tested on: SW-620; experiment: Growth inhibition of human SW620 cells after 48 hrs; conditions: SW-620, 48 h; for TGI: read-out: pTGI (converted)
How it was run: (§2)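 NCI 60-line screen: cells in RPMI 1640 with 5% FBS and 2 mM L-glutamine, plated at 5000–40000 cells/well, grown 24 h (37 °C, 5% CO₂), then exposed to five 10-fold or ½-log dilutions (DMSO stock) for 48 h. Fixed with TCA (final 10% for adherent cells, 16% for suspension cells), then SRB stained with absorbance at 515 nm. GI50 from percentage growth relative to time-zero and control wells.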

[4] = tested on: KM12; experiment: Growth inhibition of human KM12 cells after 48 hrs; conditions: KM12, 48 h; for TGI: read-out: pTGI (converted); how it was run: as §1
[5] = tested on: U-251; experiment: Growth inhibition of human U251 cells after 48 hrs; conditions: U-251, 48 h; for TGI: read-out: pTGI (converted); how it was run: as §2
[6] = tested on: SF-295; experiment: Growth inhibition of human SF295 cells after 48 hrs; conditions: SF-295, 48 h; for TGI: read-out: pTGI (converted); how it was run: as §1
[7] = tested on: SK-OV-3; experiment: Growth inhibition of human SKOV3 cells after 48 hrs; conditions: SK-OV-3, 48 h; for TGI: read-out: pTGI (converted); how it was run: as §2
[8] = tested on: MDA-MB-231; experiment: Growth inhibition of human MDA-MB-231 cells after 48 hrs; conditions: MDA-MB-231, 48 h; for TGI: read-out: pTGI (converted); how it was run: as §1
[9] = tested on: ACHN; experiment: Growth inhibition of human ACHN cells after 48 hrs; conditions: for TGI: read-out: pTGI (converted); how it was run: as §1
[10] = tested on: OVCAR-5; experiment: Growth inhibition of human OVCAR5 cells after 48 hrs; conditions: OVCAR-5, 48 h; for TGI: read-out: pTGI (converted); how it was run: as §1
[11] = tested on: CCRF-CEM; experiment: Growth inhibition of human CCRF-CEM cells after 48 hrs; conditions: for TGI: read-out: pTGI (converted); how it was run: as §1
[12] = tested on: TK-10; experiment: Growth inhibition of human TK10 cells after 48 hrs; conditions: TK-10, 48 h; for TGI: read-out: pTGI (converted); how it was run: as §2
[13] = tested on: SNB-75; experiment: Growth inhibition of human SNB75 cells after 48 hrs; conditions: SNB-75, 48 h; how it was run: as §2
[14] = tested on: DU-145; experiment: Growth inhibition of human DU145 cells after 48 hrs; conditions: DU-145, 48 h; for TGI: read-out: pTGI (converted); how it was run: as §1
[15] = tested on: OVCAR-3; experiment: Growth inhibition of human OVCAR-3 cells after 48 hrs; conditions: OVCAR-3, 48 h; for TGI: read-out: pTGI (converted); how it was run: as §1
[16] = tested on: IGROV-1; experiment: Growth inhibition of human IGROV1 cells after 48 hrs; conditions: IGROV-1, 48 h; how it was run: as §1
[17] = tested on: K562; experiment: Growth inhibition of human K562 cells after 48 hrs; conditions: K562, 48 h; for TGI: read-out: pTGI (converted); how it was run: as §1
[18] = tested on: NCI-H522; experiment: Growth inhibition of human NCI-H522 cells after 48 hrs; conditions: NCI-H522, 48 h; for TGI: read-out: pTGI (converted); how it was run: as §1
[19] = tested on: SNB-19; experiment: Growth inhibition of human SNB19 cells after 48 hrs; conditions: SNB-19, 48 h; how it was run: as §2
[20] = tested on: SK-MEL-5; experiment: Growth inhibition of human SK-MEL5 cells after 48 hrs; conditions: SK-MEL-5, 48 h; how it was run: as §1
[21] = tested on: HT-29; experiment: Growth inhibition of human HT29 cells after 48 hrs; conditions: HT-29, 48 h; for TGI: read-out: pTGI (converted); how it was run: as §1
[22] = tested on: SK-MEL-28; experiment: Growth inhibition of human SK-MEL28 cells after 48 hrs; conditions: SK-MEL-28, 48 h; for TGI: read-out: pTGI (converted); how it was run: as §1
[23] = tested on: RXF 393; experiment: Growth inhibition of human RXF393 cells after 48 hrs; conditions: RXF 393, 48 h; for TGI: read-out: pTGI (converted); how it was run: as §1
[24] = tested on: OVCAR-4; experiment: Growth inhibition of human OVCAR4 cells after 48 hrs; conditions: OVCAR-4, 48 h; for TGI: read-out: pTGI (converted); how it was run: as §1
[25] = tested on: SN12C; experiment: Growth inhibition of human SN12C cells after 48 hrs; conditions: for TGI: read-out: pTGI (converted); how it was run: as §2
[26] = tested on: COLO 205; experiment: Growth inhibition of human COLO205 cells after 48 hrs; conditions: COLO 205, 48 h; for TGI: read-out: pTGI (converted); how it was run: as §1
[27] = tested on: A498; experiment: Growth inhibition of human A498 cells after 48 hrs; conditions: A498, 48 h; for TGI: read-out: pTGI (converted); how it was run: as §1
[28] = tested on: PC-3; experiment: Growth inhibition of human PC3 cells after 48 hrs; conditions: PC-3, 48 h; for TGI: read-out: pTGI (converted); how it was run: as §1
[29] = tested on: MOLT-4; experiment: Growth inhibition of human MOLT4 cells after 48 hrs; conditions: MOLT-4, 48 h; for TGI: read-out: pTGI (converted); how it was run: as §1
[30] = tested on: NCI/ADR-RES; experiment: Growth inhibition of human NCI/ADR-RES cells after 48 hrs; conditions: for TGI: read-out: pTGI (converted); how it was run: as §1
[31] = Growth inhibition of human HS578T cells after 48 hrs; conditions: Hs-578T; for TGI: read-out: pTGI (converted); how it was run: as §1
[32] = tested on: SK-MEL-2; experiment: Growth inhibition of human SK-MEL2 cells after 48 hrs; conditions: SK-MEL-2, 48 h; for TGI: read-out: pTGI (converted); how it was run: as §1
[33] = tested on: HCC 2998; experiment: Growth inhibition of human HCC2998 cells after 48 hrs; conditions: HCC 2998, 48 h; for TGI: read-out: pTGI (converted); how it was run: as §1
[34] = tested on: UACC-62; experiment: Growth inhibition of human UACC62 cells after 48 hrs; conditions: UACC-62, 48 h; for TGI: read-out: pTGI (converted); how it was run: as §2

## CCCCN(CCCC)CCCn1c(=O)c2c3ccccc3n(C)c2n2nnc(-c3ccccc3)c12
[1]
  GI50: 40.7 µM
  TGI: > 100 µM
[2]
  GI50: 56.2 µM
  TGI: > 100 µM
[3]
  GI50: 26.3 µM
  TGI: > 100 µM
[4]
  GI50: 33.9 µM
  TGI: > 100 µM
[5]
  GI50: 33.1 µM
  TGI: > 100 µM
[6]
  GI50: 31.6 µM
  TGI: > 100 µM
[7]
  GI50: 30.2 µM
  TGI: 30.2 µM
[8]
  GI50: 36.3 µM
  TGI: > 100 µM
[9]
  GI50: 34.7 µM
  TGI: > 100 µM
[10]
  GI50: 22.4 µM
  TGI: > 100 µM
[11]
  GI50: 4.17 µM
  TGI: 91.2 µM
[12]
  GI50: 1.91 µM
  TGI: 22.4 µM
[13]
  GI50: 15.1 µM
[13]; read-out: pTGI (converted)
  TGI: 56.2 µM
[14]
  GI50: 47.9 µM
  TGI: > 100 µM
[15]
  GI50: 49 µM
  TGI: > 100 µM
[16]
  LC50: > 50.1 µM
[17]
  GI50: 13.8 µM
  TGI: > 100 µM
[18]
  TGI: 10.7 µM
[19]
  GI50: > 100 µM
[19]; read-out: pTGI (converted)
  TGI: > 100 µM
[20]
  GI50: 31.6 µM
[20]; read-out: pTGI (converted)
  TGI: > 100 µM
[21]
  GI50: 7.76 µM
  TGI: 36.3 µM
[22]
  GI50: > 100 µM
  TGI: > 100 µM
[23]
  GI50: 14.1 µM
  TGI: 42.7 µM
[24]
  GI50: 17.4 µM
  TGI: 83.2 µM
[25]
  GI50: 19.5 µM
  TGI: 95.5 µM
[26]
  GI50: 5.01 µM
  TGI: 63.1 µM
[27]
  GI50: 42.7 µM
  TGI: > 100 µM
[28]
  GI50: 18.2 µM
  TGI: 47.9 µM
[29]
  GI50: 13.8 µM
  TGI: > 100 µM
[30]
  GI50: 14.1 µM
  TGI: 67.6 µM
[31]
  GI50: 38.9 µM
  TGI: > 100 µM
[32]
  GI50: > 100 µM
  TGI: > 100 µM
[33]
  GI50: 20.4 µM
  TGI: > 100 µM
[34]
  GI50: 22.4 µM
  TGI: 85.1 µM

## CCOC(=O)CNC(=O)CCCn1c(=O)c2c3ccccc3n(C)c2n2nnc(-c3ccccc3)c12
[1]
  GI50: > 50.1 µM
  LC50: > 50.1 µM
  TGI: > 50.1 µM
[2]
  GI50: > 50.1 µM
  LC50: > 50.1 µM
  TGI: 20.4 µM
[3]
  GI50: > 50.1 µM
  LC50 (lethal concentration, 50% cell kill): > 50.1 µM
  TGI: > 50.1 µM
[4]
  GI50: > 50.1 µM
  LC50: > 50.1 µM
  TGI: > 50.1 µM
[5]
  GI50: 4.17 µM
  LC50: 46.8 µM
  TGI: 14.5 µM
[6]
  GI50: 4.79 µM
  LC50: > 50.1 µM
  TGI: 17.4 µM
[7]
  GI50: 6.76 µM
  LC50: > 50.1 µM
  TGI: 43.7 µM
[8]
  GI50: 14.8 µM
  LC50 (concentration killing 50% of cells): > 50.1 µM
  TGI: 30.9 µM
[9]
  GI50: 9.33 µM
  LC50: > 50.1 µM
  TGI: 33.9 µM
[10]
  GI50: 27.5 µM
  LC50 (concentration killing 50% of cells): > 50.1 µM
  TGI: > 50.1 µM
[11]
  GI50: 26.3 µM
  LC50: > 50.1 µM
  TGI: > 50.1 µM
[12]
  GI50: 8.71 µM
  LC50: > 50.1 µM
  TGI: 20.9 µM
[13]
  GI50: 1.12 µM
  LC50: 17 µM
[14]
  GI50: 32.4 µM
  LC50: > 50.1 µM
  TGI: > 50.1 µM
[15]
  GI50: 12.6 µM
  LC50: > 50.1 µM
  TGI: 49 µM
[16]
  GI50: 8.91 µM
  LC50: > 50.1 µM
[16]; read-out: pTGI (converted)
  TGI: 30.2 µM
[17]
  GI50: 4.68 µM
  LC50: > 50.1 µM
  TGI: > 50.1 µM
[18]
  GI50: 6.46 µM
  LC50: > 50.1 µM
  TGI: 20 µM
[19]
  LC50: 17 µM
[21]
  GI50: > 50.1 µM
  LC50 (concentration killing 50% of cells): > 50.1 µM
  TGI: > 50.1 µM
[22]
  GI50: > 50.1 µM
  LC50: > 50.1 µM
  TGI: > 50.1 µM
[23]
  GI50: 1.32 µM
  LC50: 22.4 µM
  TGI: 4.37 µM
[24]
  GI50: > 50.1 µM
  LC50: > 50.1 µM
  TGI: > 50.1 µM
[25]
  GI50: > 50.1 µM
  LC50: > 50.1 µM
  TGI: > 50.1 µM
[26]
  GI50: > 50.1 µM
  LC50: > 50.1 µM
  TGI: > 50.1 µM
[27]
  GI50: 7.59 µM
  TGI: 24.5 µM
[27]; read-out: Log LC50 (the source's name) (converted)
  CC50: > 50.1 µM
[28]
  GI50: 8.51 µM
  LC50: > 50.1 µM
  TGI: > 50.1 µM
[29]
  GI50: > 50.1 µM
  LC50: > 50.1 µM
  TGI: > 50.1 µM
[30]
  GI50: > 50.1 µM
  LC50 (concentration killing 50% of cells): > 50.1 µM
  TGI: > 50.1 µM
[31]
  GI50: 4.47 µM
  LC50 (50% lethal concentration): > 50.1 µM
  TGI: > 50.1 µM
[32]
  GI50: 9.55 µM
  LC50: > 50.1 µM
  TGI: 28.8 µM
[33]
  GI50: > 50.1 µM
  LC50: > 50.1 µM
  TGI: > 50.1 µM
[34]
  GI50: 7.24 µM
  LC50: > 50.1 µM
  TGI: 21.9 µM
